In test [1] the target is Sodium-dependent dopamine transporter. The test can be described thus: In vitro affinity for dopamine transporter in Rhesus (Macaca mulatta) or Cynomolgus (Macaca fasicularis) monkey striata using [3H]WIN-35428 displacement. An outline of the steps: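 Caudate-putamen membranes homogenized in ice-cold 50 mM Tris-HCl pH 7.4 and washed by centrifugation. Competition with fixed [3H]WIN 35,428 (0.3 nM) at 4 mg original wet tissue/mL in 50 mM Tris-HCl with 100 mM NaCl. Incubated 2 h at 0-4 °C, filtered on GF/B presoaked in 0.1% BSA, scintillation counting. Triplicate, 2-3 brains; IC50.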

Test [2] concerns the target Sodium-dependent serotonin transporter. Briefly: In vitro affinity for serotonin transporter in Rhesus (Macaca mulatta) or Cynomolgus (Macaca fasicularis) monkey striata using [3H]citalopram displacement. An outline of the steps:
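Cynomolgus or rhesus caudate-putamen homogenised in ice-cold 50 mM Tris-HCl, pH 7.4, and washed by centrifugation. Membranes (4 mg original wet weight/mL) were incubated with 1 nM [3H]citalopram and a range of test drug concentrations in buffer with 100 mM NaCl, 2 h at 0–4 °C.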

Where “and” joins values, the source holds several entries; their conditions need not be identical. Equal entries are not always repeated.

This note sets out measurements from BindingDB's records for doi:10.1021/jm0301484 (Organix, 2003).

As to `CCC(=O)C1C(c2ccc(F)cc2)CC2CCC1N2CCCN1CC[S][Re]2(=[O])[S]CC[N]2C(=O)C1` [(1R,12S) -N-[ (2-( (3'-N-propyl-3''alpha-(4-fluorophenyl)tropane-2''beta-propionyl) (2-mercaptoethyl)amino) -2-aminoethanethiolato]rhenium(v)oxide], in test [1], the IC50 (usually the midpoint of a concentration-inhibition curve) is 3 nM and 5.9 nM and 1.5 nM.
Same read-out and setting: the figure for `COC(=O)C1C(c2ccc(F)cc2)CC2CCC1N2CCCN1CC[S][Re]2(=[O])[S]CC[N]2C(=O)C1` (stereo not drawn) [Diastereiosomer of [N-[2-[(3'-N'-Propyl-3''beta-(4-fluorophenyl)tropane-2''beta-carboxylic acid methyl ester)(2-mercaptoethyl)amino]acetyl]-2-aminoethanethiolato]rhenium(V) oxide] is 3.8 nM and 2.9 nM.
In the case of `CCC(=O)C1=C(c2ccc(Cl)c(Cl)c2)CC2CCC1N2CCCN1CC[S][Re]2(=[O])[S]CC[N]2C(=O)C1` (stereo not drawn) [N-[ (2-( (3'-N-propyl-(1''R) -3''-(3,4-dichlorophenyl)trop-2''-ene-2''--1-propanoyl) (2-mercaptoethyl)amino)acetyl) -2-aminoethanethiolato)rhenium(V) oxide], the IC50 in test [2] is 2000 nM; in test [1], 1200 nM.
The corresponding values for `COC(=O)C1=C(c2ccc(Cl)c(Cl)c2)CC2CCC1N2CCCN1CC[S][Re]2(=[O])[S]CC[N]2C(=O)C1` (stereo not drawn) [N-[ (2-( (3'-N-propyl-(1''R) -3''-(3,4-dichlorophenyl)trop-2''-ene-2''--carbomethoxy) (2-mercaptoethyl)amino)acetyl) -2-aminoethanethiolato)rhenium(V) oxide] are 1690 nM and 60 nM.
For the molecule `CCC(=O)C1=C(c2ccc(F)cc2)CC2CCC1N2CCCN1CC[S][Re]2(=[O])[S]CC[N]2C(=O)C1` (stereo not drawn) [N-[ (2-( (3'-N-propyl-(1''R) -3''-(4-flurophenyl)trop-2''-ene-2''--1-propanoyl) (2-mercaptoethyl)amino)acetyl) -2-aminoethanethiolato)rhenium(V) oxide], the IC50 in test [2] worked out at 2100 nM; in test [1], 660 nM.
Regarding `CCC(=O)C1C(c2ccc(Cl)c(Cl)c2)CC2CCC1N2CCCN1CC[S][Re]2(=[O])[S]CC[N]2C(=O)C1` (stereo not drawn) [N-[ (2-( (3'-N-propyl-(1''R) -3''beta-(3,4-dichlorophenyl)tropane-2''-beta-1-propanoyl) (2-mercaptoethyl)amino)acetyl) -2-aminoethanethiolato)rhenium(V) oxide], the IC50 in test [2] is 337 nM; in test [1] it was 5 nM and 5.3 nM.
In the case of `COC(=O)C1=C(c2ccc(F)cc2)CC2CCC1N2CCCN1CC[S][Re]2(=[O])[S]CC[N]2C(=O)C1` (stereo not drawn) [N-[ (2-( (3'-N-propyl-(1''R) -3''beta-(4-fluorophenyl)trop-2''-ene-2''--carbomethoxy) (2-mercaptoethyl)amino)acetyl) -2-aminoethanethiolato)rhenium(V) oxide], the values for the IC50 in test [2] and in test [1] were 4000 nM and 3500 nM, respectively.
In the same order, the values of `COC(=O)C1=C(c2ccc3ccccc3c2)CC2CCC1N2CCCN1CC[S][Re]2(=[O])[S]CC[N]2C(=O)C1` (configuration not stated) [O-1185] are 964 nM and 63.4 nM.
Consider `COC(=O)C1C(c2ccc3ccccc3c2)CC2CCC1N2CCCN1CC[S][Re]2(=[O])[S]CC[N]2C(=O)C1` (configuration not stated) [O-2130], for which the IC50 in test [2] is 120 nM; in test [1] it was 4 nM and 3.64 nM.
As to `COC(=O)C1C(c2ccc(Cl)c(Cl)c2)CC2CCC1N2CCC[N+]12CC[S][Re]13(=[O])[S]CC[N]3C(=O)C2` (stereo not drawn) [[N-[2-[(3'-N'-Propyl-3''beta-(3,4-dichlorophenyl)tropane-2''beta-carboxylic acid methyl ester)(2-mercaptoethyl)amino]acetyl]-2-aminoethanethiolato]rhenium(V) oxide], in test [2], the IC50 turned out to be 639 nM.
